Screening data as filed in PubChem BioAssay.
A selection: hits, their analogues and other compounds. The true share with any hit is near 1.3%.
Wee1 stabilizer = blocks degradation of human Wee1 kinase | HeLa Luc-Wee1K328M stability, luciferase luminescence; 100% = proteasome inhibitor MG132 effect | P30291 | 220,000 compounds, 1.2% hits | reporter increase, % at 5 µM;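 active = activation above the mean of all tested compounds plus 3 SD, set per screening run, cut at about 8.8% in these data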;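 also: cells exposed to compound for 20 h before luminescence read; 0% = DMSO alone and 100% = MG132 at 30 µM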
Pf gametocyte = inhibitors of late stage P. falciparum gametocyte viability. P. falciparum stage V gametocytes, ATP luminescence, 24 h. inhibition, % at 10.9 µM. 150,000 compounds, 0.065% hits. AID 743093;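 active = inhibition above the mean plus 3 SD of compounds within the control limits, set per campaign, cut at about 38% in these data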;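 also: 0% = DMSO wells and 100% = medium only without gametocytes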
Hsp70 act = transcriptional activators of Hsp70; HeLa Hsp70 promoter luciferase reporter, luminescence; scaled: vehicle 0, proteasome-inhibitor control 100%; activation, % at 10 µM; 200,000 compounds, 0.04% hits; AID 1203;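 active = activation above the mean across all tested compounds plus 3 SD, cutoff set per campaign, cut at about 5.5% in these data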;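 also: 100% = MG132 at 30 µM as the positive control and 0% = DMSO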
MDM2 E3 inh = inhibitors of human Mdm2 E3 ubiquitin ligase; Q00987; cell-based MDM2 ubiquitination luciferase reporter, 2 h; 0 = plate control, 100 = twice control, blank-subtracted; signal enhancement, % at 5 µM; 210,000 compounds, 0.11% hits;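 active = signal enhancement of 30% or more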;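 also: luminescence tracks abundance of the self-degrading MDM2-luciferase fusion protein; higher signal means inhibition of MDM2 E3 ligase activity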
Target sequence (Q00987 whole entry, looked up, the tested form may be a part): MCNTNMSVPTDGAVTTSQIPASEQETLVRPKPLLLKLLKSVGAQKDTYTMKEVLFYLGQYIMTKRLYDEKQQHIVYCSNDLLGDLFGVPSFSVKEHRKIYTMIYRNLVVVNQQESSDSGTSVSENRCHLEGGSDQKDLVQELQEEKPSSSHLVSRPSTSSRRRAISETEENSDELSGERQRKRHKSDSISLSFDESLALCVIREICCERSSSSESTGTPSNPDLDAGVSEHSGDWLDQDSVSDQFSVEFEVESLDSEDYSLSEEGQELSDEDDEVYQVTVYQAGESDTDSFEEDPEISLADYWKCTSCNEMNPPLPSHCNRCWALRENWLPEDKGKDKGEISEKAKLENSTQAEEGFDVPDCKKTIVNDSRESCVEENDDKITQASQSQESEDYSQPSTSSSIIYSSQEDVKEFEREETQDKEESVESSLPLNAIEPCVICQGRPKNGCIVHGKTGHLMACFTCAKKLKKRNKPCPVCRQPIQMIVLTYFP
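Material: Stable MDM2–luciferase fusion reporter cells | Amount: 2000 cells seeded into each well | Dosing: One concentration, 5 µM, with 0.2% DMSO | Incubation: 4 h cell settling then 2 h compound exposure, 37 °C | Measured by: Luciferase luminescence | Read-out basis: % enhancement relative to plate controls after blank subtraction | Benchmarks: Control and blank well means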
Wee1 stab conf = confirmation of human Wee1 degradation inhibitors; 1,100 compounds, 4% hits; HeLa Luc-Wee1K328M degradation, luminescence; vehicle 0%, proteasome-blocked wells 100%; activation, % at 5 µM; AID 1410; shares compounds with Wee1 stabilizer; in the data active = activation above about 8.9%
The depositor's hits bear a star; . = no result shown.

SMILES | Wee1 stabilizer | Pf gametocyte | Hsp70 act | MDM2 E3 inh | Wee1 stab conf
COc1cc(C(=O)NCc2nnc(SCC(=O)Nc3nc4ccccc4s3)o2)cc(OC)c1OC | 12* | -1 | 0 | -13 | 1
CCOc1ccc(C(=O)N2CCc3ccccc32)cc1OCC | . | 1 | . | . | .
CCOC(=O)N1CCN(C(=O)CSc2nc3ccccc3c(=O)n2-c2ccccc2)CC1 | 11* | 2 | 0 | 1 | 4
Cc1ccn2cc(CNS(=O)(=O)c3cccs3)nc2c1 | 13* | 15 | . | -1 | -1
CC(=O)/C(=C\N(C)C)Sc1ccc(C)cc1 | 0 | -10 | . | -9 | .
CCN1CCN(c2nc(Nc3ccccc3)nc(N)c2[N+](=O)[O-])CC1 | 0 | 8 | 0 | -8 | .
Nc1nc(Nc2ccccc2)nc(NCc2ccccc2)c1[N+](=O)[O-] | -3 | 5 | . | 2 | .
CC(C)CCNC(=O)C(C)N(Cc1ccc(F)cc1)C(=O)c1ccc(CN2CCOCC2)o1 (centres undefined) | 0 | 8 | 0 | -6 | .
COc1cc2[nH]c(=S)n(Cc3ccc(C)cc3)c(=O)c2cc1OC | -3 | 2 | 0 | 3 | .
O=C(COc1ccc(CO)cc1Cl)Nc1ccc(F)cc1 | 16* | . | 0 | -10 | -5
O=S(=O)(Nc1c(O)ccc2ccccc12)c1ccccc1 | . | 19 | . | . | .
Cn1c(=O)c2c(ncn2CCCc2ccccc2)n(C)c1=O | 12* | . | 0 | -21 | 2
CCC(=O)N1CC2(c3ccccc3)CN(C(=O)CC)CC(c3ccccc3)(C1)C2=O | 12* | 6 | 0 | -7 | 0
O=S(=O)(Cc1cccc(C(F)(F)F)c1)c1ncn[nH]1 | 2 | 1 | 0 | -8 | .
CS(=O)(=O)N1CCCC(C(=O)Nc2ccc3c(c2)OCCO3)C1 (centres undefined) | 1 | -11 | 0 | 2 | .
COCCOC(=O)c1c(C)oc2ccc(OC(=O)c3ccco3)cc12 | 2 | -2 | 0 | -2 | .
COc1ccccc1N1CCN(C(=O)c2ccc(S(=O)(=O)N3CCCCCC3)cc2)CC1 | 11* | -18 | 0 | 1 | 0
O=C(CSc1ccc(Cl)cc1)NCc1ccncc1 | 9 | -9 | 0 | -8 | .
NC(=O)N/N=C/c1cn(-c2ccccc2)nc1-c1cccs1 | 16* | 9 | 0 | -19 | 3
COc1ccc(-c2c(C)n([O-])c3c([n+]2=O)CCCC3)cc1 | -1 | -45 | 0 | -26 | .
c1ccc2[nH]c(NN=C3CCCCCC3)nc2c1 | 17* | -34 | 0 | -31 | 3
Cc1ccc(S(=O)(=O)NNC(=O)c2sc(=S)n(C)c2C)cc1 | 2 | 26 | 0 | -6 | .
COC(=O)c1sc(SC)c(S(=O)(=O)C(C)C)c1N/N=C(\C#N)C(=O)c1ccccc1 | 0 | -25 | . | -5 | .
C[C@H]1CN(S(=O)(=O)c2c(F)cccc2F)CCN1S(=O)(=O)c1ccc2c(c1)OCCO2 | . | 5 | . | . | .
Cc1cc(N2CCCC2)nc(N2C3CCC2CC(O)(c2ccc(F)cc2)C3)n1 (centres undefined) | 16* | . | 0 | -15 | -3
SMILES | Wee1 stabilizer | Pf gametocyte | Hsp70 act | MDM2 E3 inh | Wee1 stab conf
O=C(Nc1ccc(N2CCOCC2)c([N+](=O)[O-])c1)c1ccco1 | 11* | -15 | 0 | -14 | 1
Cc1ccc(S(=O)(=O)N(C)C)cc1-n1c(SCC(=O)Nc2ccc(F)cc2)nc2ccccc2c1=O | 0 | -10 | 0 | -10 | .
COc1cccc(C2=NOC(C(=O)N3CCN(c4ccccc4)CC3)C2)c1OC (centres undefined) | 31* | . | 0 | -14 | 3
CC(C)(C)OC(=O)N1CCC[C@H]1C(=O)O | . | -41 | . | . | .
Cc1ccc(N(CC(=O)NCC2CCCO2)C(=O)Cn2nnc(-c3cccs3)n2)cc1 (centres undefined) | -3 | -35 | 0 | -11 | .
CCOC(=O)COc1cccc2c(=O)n(CC(=O)NCCc3ccccc3)ccc12 | 0 | . | 0 | . | .
COc1ccc(CC(=O)Nc2cccc(/C(C)=N/NC(=O)c3cccc([N+](=O)[O-])c3)c2)cc1 | -3 | -3 | 0 | 1 | .
COc1cc(C2=NOC(C(=O)NCc3cccs3)C2)cc(OC)c1OC (centres undefined) | 11* | . | -1 | -6 | 15*
COC(=O)C1CCN(C(=O)/C=C/c2ccc(OC)cc2)CC1 | 11* | . | 0 | -18 | 10*
O=C(/C=C\Nc1ccc(Br)cc1)c1cccnc1 | 11* | . | 0 | -47 | 0
